An excerpt weighted towards active compounds, which were near 2.1% of everything screened.
CHRM5 PAM: CHRM5 positive allosteric modulation; CHO-K1 hM5, Fluo-8 calcium, ACh EC20 PAM; 0% = ACh EC20, 100% = ACh EC100; activation, % at 3 µM; P08912; AID 624038; 360,000 tested, 0.3% active;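 active = activation above the run cutoff, the mean activation of all test compounds plus 3 SD, cut at about 18% in these data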
Target sequence (P08912 whole entry, looked up): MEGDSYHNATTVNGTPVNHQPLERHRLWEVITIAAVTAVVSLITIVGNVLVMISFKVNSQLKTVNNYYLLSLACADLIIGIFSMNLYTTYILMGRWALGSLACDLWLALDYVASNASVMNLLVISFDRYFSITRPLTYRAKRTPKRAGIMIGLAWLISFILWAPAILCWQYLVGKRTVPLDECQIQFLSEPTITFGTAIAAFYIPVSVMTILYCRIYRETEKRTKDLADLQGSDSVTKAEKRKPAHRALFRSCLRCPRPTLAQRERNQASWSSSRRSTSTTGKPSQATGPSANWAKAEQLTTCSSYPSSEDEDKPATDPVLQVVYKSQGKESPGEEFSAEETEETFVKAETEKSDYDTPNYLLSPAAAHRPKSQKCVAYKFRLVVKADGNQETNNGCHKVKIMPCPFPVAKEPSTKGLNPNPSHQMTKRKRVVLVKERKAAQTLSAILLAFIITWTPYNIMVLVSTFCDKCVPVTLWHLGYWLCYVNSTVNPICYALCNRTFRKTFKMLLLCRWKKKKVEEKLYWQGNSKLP
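system = human M5 receptor in CHO-K1 cells | reagent = EC20 acetylcholine as agonist stimulus | compound dosing = single-point, 3 µM nominal | incubation = Fluo-8 loading 80 min at 37 °C plus 30 min room temperature | detection = Fluo-8 calcium dye fluorescence, kinetic read | benchmarks = low control EC20 acetylcholine (0%), high control EC100 acetylcholine (100%)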
M5 ag: CHRM5 agonism in calcium assay | 360,000 tested, 0.19% active | activation, % at 3 µM | AID 624037 | CHO-K1 hM5 cells, Fluo-8 calcium fluorescence; 0% DMSO wells, 100% maximal acetylcholine response;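 active = activation above the run's mean over test compounds plus 3 SD, cut at about 23% in these data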;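 note: signal is peak over basal fluorescence ratio across the kinetic read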
CHRM5 antagonist: blocks acetylcholine activation of human M5 receptor; P08912; CHO-hM5 cells, Fluo-8 calcium fluorescence, ACh EC80; inhibition, % at 3 µM; 360,000 tested, 0.59% active; AID 624040;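 active = inhibition above a per-plate cutoff, the mean of that plate's test compounds plus 3 SD, cut at about 27% in these data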;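 note: 0% = acetylcholine EC80 with DMSO and 100% = DMSO without agonist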
CHRM1 agonist: human M1 muscarinic receptor agonism; activation, % at 3 µM; 360,000 tested, 0.33% active; CHO-K1 hM1, Fluo-8 calcium fluorescence, agonist mode; 0% DMSO, 100% acetylcholine EC100; AID 588814; P11229;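 active = activation above the run's mean compound activation plus 3 SD, cut at about 16% in these data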;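 note: peak over basal fluorescence ratio within a 140 s kinetic read after compound addition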
M1 PAM: positive allosteric modulators of human M1 muscarinic receptor; P11229; CHO-K1 hM1, Fluo-8 calcium fluorescence, ACh EC20; 0% = ACh EC20, 100% = maximal ACh; activation, % at 3 µM; 360,000 tested, 0.088% active; in the data active = activation above about 19%, passing the limit was not always enough
CHRM1 antagonist: blocks human M1 muscarinic receptor | CHO-K1 hM1, Fluo-8 calcium fluorescence, ACh EC80 antagonist | P11229 | inhibition, % at 3 µM | 360,000 tested, 1.3% active;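 active = percent inhibition above its own plate's cutoff, namely the mean of that plate's compound wells plus 3 SD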;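 note: peak over basal fluorescence ratio during 140 s after agonist addition; 0% = ACh EC80 plus DMSO and 100% = DMSO alone without agonist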
Starred values were filed as active, the others as inactive.

SMILES	CHRM5 PAM	M5 ag	CHRM5 antagonist	CHRM1 agonist	M1 PAM	CHRM1 antagonist
Cc1ccc(NC(=O)c2onc(C)c2Cl)cc1	0.8	-0.1	-1.1	-0.6	11.0	-16.8
Cc1c(Cl)c([N+](=O)[O-])nn1CCCC(=O)N(Cc1ccccc1)Cc1ccccc1	-4.6	-3.0	0.1	-9.2	-3.6	4.6
Cc1cccc(NC(=O)CN2C(=O)c3ccccc3S2(=O)=O)n1	-6.3	2.9	11.6	0.9	-6.9	17.3
CC1=CC(C)(C)N(C(=O)CNC2CCCC2)c2cc(C)ccc21	-31.2	-15.2	36.8*	-7.0	-23.2	99.3*
O=C1NC2(Nc3ccccc31)C(=O)Nc1ccc(Br)cc12 (configuration not stated)	-30.4	-14.9	98.5*	-2.7	1.8	12.0
Cc1ccc(OCC(=O)N(C)CC(=O)Nc2ccc(N3CCOCC3)cc2)cc1	-3.4	4.9	1.7	-2.0	7.4	-6.7
CC(C)CC[n+]1ccccc1/C=C/c1ccc(N(C)C)cc1	-6.3	4.4	29.4*	8.8	-13.3	28.6*
CC(=O)c1ccc(S(=O)(=O)NCc2ccc(C(=O)NCC(c3ccccc3)N(C)C)cc2)cc1 (configuration not stated)	-11.8	-6.9	10.3	-10.7	-30.0	25.0*
C[C@H](NC(=O)[C@@H]1CSC2c3ccccc3C(=O)N21)C(=O)NC1CCCC1 (some centres not stated)	3.1	-4.0	7.5	-0.2	-10.4	27.4*
Cc1ccsc1C1C(C#N)=C(N)N(N(C)C)C2=C1C(=O)CCC2 (configuration not stated)	-3.5	-5.6	5.4	-5.4	-0.7	39.1*
c1ccc(C(Cc2nc(-c3ccncc3)no2)c2ccccc2)cc1	-16.4	0.4	30.7*	-3.0	-15.9	24.2*
O=C(COc1ccc(C(=O)c2ccccc2)cc1)Nc1cccnc1	-15.0	7.7	31.0*	-1.5	-14.3	24.8
O=C(NCCc1ccncc1)Nc1ccc(Cl)cc1	-2.8	-6.6	1.3	-3.2	1.7	-3.7
O=c1oc(Nc2ccc(F)cc2)nc2ccccc12	0.2	5.3	0.1	1.5	8.7	-15.1
CN(C)c1ncc(CN2CCC(CO)(CCCc3ccccc3)CC2)s1	6.5	-1.1	-5.1	20.4*	3.5	-11.1
Cn1cc(Cl)c(C(=O)OCC(=O)Nc2ccccc2)n1	-0.7	6.2	46.6*	-1.3	16.2	-18.9
COc1ccc(NC(=S)N2CCN(C(c3ccccc3)c3ccccc3)CC2)c(OC)c1	-20.6	-10.1	-2.3	-14.4	-33.1	46.3*
CCC(O)c1cc2c(cc1NC(=O)c1ccc(C)cc1)OCCO2 (configuration not stated)	-0.9	1.5	7.1	-3.0	-14.3	26.3*
COCCn1c(SCC(=O)Nc2ccc(C)cc2)nc2c(oc3ccccc32)c1=O	-1.0	-0.5	3.5	-5.7	-1.4	-4.9
OC1(c2ccc(Br)cc2)CCN(Cc2cccc(Br)c2)CC1	-33.9	-23.3	14.5	4.8	-17.0	35.2*
O=C(c1ccc(OC2CCN(Cc3ccc(F)cc3)CC2)cc1)N1CCCC1	4.2	-8.5	-4.5	-6.2	-5.3	1.3
COc1ccccc1/C=C/CN1CCCC(CO)(Cc2cccc(Cl)c2)C1 (configuration not stated)	-15.1	-11.3	17.9	-0.1	-16.8	56.1*
CC1CC(C)CN(c2ncc3c(n2)CC(c2ccc(Cl)cc2)CC3=O)C1 (configuration not stated)	38.6*	5.9	-6.0	-3.7	8.6	-10.3
Cc1cc(/C=C2\C(=N)N3N=C(c4ccco4)SC3=NC2=O)c(C)n1Cc1ccccc1	-10.3	1.1	1.0	41.8*	-20.6	51.9*
O=C1CSC(c2ccccc2)N1c1ccc(F)cc1F (configuration not stated)	-2.2	-7.3	4.1	-7.4	5.0	-5.4
SMILES	CHRM5 PAM	M5 ag	CHRM5 antagonist	CHRM1 agonist	M1 PAM	CHRM1 antagonist
CC(C)CCOc1ccc(C(=O)NCC(c2ccco2)N(C)C)cc1 (configuration not stated)	-15.4	-8.4	11.1	-12.0	-29.6	28.3*
Cc1cc(SCc2ccc(C(F)(F)F)cc2)nc(=O)[nH]1	0.2	-0.6	5.0	-2.2	6.4	-8.1
CCCCCCCn1c2c(c(=N)c3ccccc31)CCC2	-8.9	-15.6	27.3*	-7.6	-9.6	27.9
CCCn1c(CNc2ccccc2O)nc2ccccc21	0.0	1.7	-5.5	-2.2	-0.1	-0.1
c1ccc(-c2csc3ncnc(NCC4COc5ccccc5O4)c23)cc1 (configuration not stated)	-16.3	-4.5	37.5*	-8.3	-15.8	32.8
COc1ccc(-c2noc(-c3cc(C)cc(C)c3)n2)cc1OC	2.2	1.1	4.5	-3.5	8.1	-10.1
COc1cccc(-c2ccc(=O)n(CC(=O)Nc3ccc(C(=O)N4CCCC4)cc3)n2)c1	19.3*	-6.1	-1.3	-2.9	11.1	-10.3
Cc1ccc2c(c1)NC(=O)[C@@]1(C)[C@@H](c3ccccc3)[C@H]3COc4ccccc4[C@@H]3N1C2=O	-0.7	-0.8	0.1	-5.4	-6.7	4.9
O=C(N/N=C/c1ccc(O)c(O)c1)c1ccc(CSc2cccc3cccnc23)cc1	-1.6	0.5	5.7	24.2*	3.7	-1.9
CNC(=O)c1ccc(Nc2nc(-c3ccccc3)nc3ccccc23)cc1	-6.2	2.7	12.0	-2.2	-8.6	10.9
CCOC(=O)C1CN(S(=O)(=O)c2ccc(OC)cc2)c2cc(S(=O)(=O)CC)ccc2O1 (configuration not stated)	1.5	-7.1	-11.2	-0.8	0.2	4.3
O=[N+]([O-])c1ccc(-n2nncc2-c2ccc(Cl)cc2)cc1	11.7	1.5	-3.1	-7.4	5.5	-1.2
COc1cc(-c2coc3c(C(=O)NCc4ccc(OC)c(OC)c4)cccc23)ccc1O	-16.1	10.0	15.1	7.2	-16.2	29.7*
CCOC(=O)C1CCCN(C(=O)c2ccc(Cl)cc2)C1 (configuration not stated)	6.7	-8.4	0.5	-7.6	2.6	1.6
Cc1ccc(Cl)cc1-c1cc(C(=O)NCc2cc(C(F)(F)F)cc(C(F)(F)F)c2)[nH]n1	-7.5	0.5	2.5	-3.3	-24.0	46.5*
C=CCn1c(O)c(N=O)c2ccccc21	2.9	-2.9	13.2	-0.7	1.3	7.5
CCCC1=C(C(=O)OCC)C(c2ccccc2OCC)NC(=O)N1C (configuration not stated)	1.1	-6.4	3.1	-5.0	9.1	-8.4
OC(COc1ccc(Br)cc1)Cn1ccnc1 (configuration not stated)	-1.9	-2.3	6.5	-4.8	8.3	-7.6
CCCOC1CCCN(C(=O)c2cc(Cl)c(Cl)cc2C(=O)O)C1 (configuration not stated)	-11.4	24.5*	4.5	59.7*	-18.1	51.7*
